Experimental data gathered from unrelated publications.
Each line is one published result; the experiments were not run side by side.
Target: Mitogen-activated protein kinase 10 (MAPK10, Homo sapiens, UniProt P53779)

| SMILES | assay | conditions | remaining binding |
| --- | --- | --- | --- |
| CN(CCCC(F)(F)F)c1nccc(-c2cnn3ncccc23)n1 | binding | 1 µM | 97% |
| Nc1ncc2c(n1)-c1c([nH]c3ccc(C#CC4CC4)cc13)CCCC2 | binding, competition with immobilised ligand | 1 µM | 76% |
| COc1cnc(Nc2cccc(S(N)(=O)=O)c2)nc1N1CCN(c2ccccc2)CC1 | binding, competition with immobilised ligand | 1 µM | 83% |
| CN(C)c1ncc(F)c(-c2cnn3ncccc23)n1 | binding | 1 µM | 73% |
| O=C(c1ccc(Nc2ncc(Cl)c(-c3ccc(Cl)s3)n2)cc1)N1CCC(N2CCCC2)CC1 | binding, competition with immobilised ligand | 1 µM | 1.1% |
| O=C(O)[C@@H]1[C@@H](Cn2nnc3ccccc3c2=O)CC[C@H]1C(=O)c1ccc(OCCC2CCOCC2)cc1 | cell-free assay, competition with immobilised ligand | 1 µM | 100% |
| O=C(c1ccc(Nc2nccc(-c3cc4ccccc4s3)n2)cc1)N1CCC(N2CCCC2)CC1 | binding, competition with immobilised ligand | 1 µM | 12% |
| c1cncc(-c2cccc(Nc3nccc(NC4CCCCC4)n3)c2)c1 | binding, competition with immobilised ligand | 10 µM | 51% |
| O=C(N1CCS(=O)(=O)CC1)N1C[C@H](c2ccc(OC(F)(F)F)cc2)C[C@H](c2nc(C3CC3)no2)C1 | cell-free assay, competition with immobilised ligand | 1 µM | 79% |
| FC(F)(F)Oc1cccc(-c2cnc3ccc(-c4ccncc4)nn23)c1 | cell-free assay, competition with immobilised ligand | 5 µM | 65% |
| Cc1cnc(Nc2ccc(C(=O)N3CCC(N4CCCC4)CC3)cc2)nc1-c1cc2ccccc2s1 | binding, competition with immobilised ligand | 1 µM | 8.6% |
| O=C(NCC1CCOCC1)c1n[nH]cc1NC(=O)c1c(F)cccc1F | binding, competition with immobilised ligand | 1 µM | 31% |
| O=C1CCc2cc(Nc3cc(OC4CCOCC4)c([N+](=O)[O-])cc3Cl)ccc2N1 | cell-free assay, competition with immobilised ligand | 1 µM | 98% |
| F[C@@H]1CCN(c2nccc(-c3cnn4ncccc34)n2)C1 | binding | 1 µM | 87% |
| Cc1noc([C@H]2C[C@@H](c3ccc(C(F)(F)F)cc3)CN(C(=O)N3CCS(=O)(=O)C3)C2)n1 | cell-free assay, competition with immobilised ligand | 1 µM | 88% |
| COC(=O)Nc1nc2ccc(C(=O)c3ccccc3)cc2[nH]1 | cell-free assay, competition with immobilised ligand | 10 µM | 3% |
| N[C@@H]1CCN(c2nccc(-c3cnn4ncccc34)n2)C1 | binding | 1 µM | 52% |
| Cc1nc(N2CC[C@@H](O)C2)ncc1-c1cc(C(F)(F)F)cc2[nH]ncc12 | binding, competition with immobilised ligand | 1 µM | 72% |
| C[C@@H]1CN(c2ccc3ncc(-c4ccc5[nH]nc(C6CC6)c5c4)n3n2)C[C@H](C)O1 | binding, competition with immobilised ligand | 0.5 µM | 52% |
| C[C@H]1CCN(c2nccc(-c3cnn4ncccc34)n2)C1 | binding | 1 µM | 32% |
| CCC(=O)N[C@H]1CC[C@@H](C(=O)N(C)c2ccc(-c3nc4ccccc4o3)cc2)C1 | cell-free assay, competition with immobilised ligand | 1 µM | 85% |
| CC1CCCN1c1nccc(-c2cnn3ncccc23)n1 (stereo not drawn) | binding | 1 µM | 79% |
| CS(=O)(=O)NCC[C@H](NC(=O)c1cncc2c1cnn2-c1ccc(F)cc1)c1ccnc(S(C)(=O)=O)c1 | cell-free assay, competition with immobilised ligand | 1 µM | 100% |
| COc1ncc2cc3ccccc3nc2c1C#N | cell-free assay, competition with immobilised ligand | 5 µM | 100% |
